{"data": "Experimental data of several laboratories", "target": "5'-AMP-activated protein kinase catalytic subunit alpha-1 (PRKAA1, Homo sapiens, UniProt Q13131)", "method": "competition with immobilised ligand"}
{"SMILES": "CN(C)C(=O)Cn1cc(-c2nc(C3(c4ccc(-c5cnc(N)nc5)cc4)CC3)no2)cn1", "test": "cell-free assay", "setting": "1 µM", "remaining binding": "98%"}
{"SMILES": "Cc1cnc(Nc2ccc(C(=O)N3CCC(N4CCCC4)CC3)cc2)nc1-c1cc2ccccc2s1", "test": "binding", "setting": "1 µM", "remaining binding": "7.9%"}
{"SMILES": "O=C(NC[C@@H]1[C@H]2CN(C(=O)OCc3cc(C(F)(F)F)cc(C(F)(F)F)c3)C[C@@H]12)c1ccc2[nH]nnc2c1", "test": "cell-free assay", "setting": "1 µM", "remaining binding": "100%"}
{"SMILES": "O=C(c1ccc(Nc2nccc(-c3cc4ccccc4s3)n2)cc1)N1CCC(N2CCCC2)CC1", "test": "binding", "setting": "1 µM", "remaining binding": "36%"}
{"SMILES": "C[C@@H](c1ccc(-n2cnc3c(N)ncnc32)cc1)N1CCc2nn(C)c(Cc3ccccc3)c2C1=O", "test": "binding", "setting": "0.1 µM", "remaining binding": "95%"}
{"SMILES": "F[C@@H]1CCN(c2nccc(-c3cnn4ncccc34)n2)C1", "test": "binding", "setting": "1 µM", "remaining binding": "85%"}
{"SMILES": "CS(=O)(=O)c1cc(C2(NC(=O)c3cncc4c3cnn4-c3ccc(F)cc3)CC2)ccn1", "test": "cell-free assay", "setting": "1 µM", "remaining binding": "99%"}
{"SMILES": "COc1ncc2cc3ccccc3nc2c1C#N", "test": "cell-free assay", "setting": "5 µM", "remaining binding": "100%"}
{"SMILES": "CN(C)c1ncc(F)c(-c2cnn3ncccc23)n1", "test": "binding", "setting": "1 µM", "remaining binding": "48%"}
{"SMILES": "O=C(Nc1c[nH]nc1C(=O)NC1CCNCC1)c1cc(F)cc(F)c1", "test": "binding", "setting": "1 µM", "remaining binding": "100%"}
{"SMILES": "Nc1ncc2c(n1)-c1c([nH]c3ccc(C#CC4CC4)cc13)CCCC2", "test": "binding", "setting": "1 µM", "remaining binding": "97%"}
{"SMILES": "O=C(NCCCN1CCOCC1)c1ccc(Nc2ncc(Cl)c(-c3ccc(Cl)s3)n2)cc1", "test": "binding", "setting": "1 µM", "remaining binding": "15%"}
{"SMILES": "FC(F)(F)Oc1cccc(-c2cnc3ccc(-c4ccncc4)nn23)c1", "test": "cell-free assay", "setting": "5 µM", "remaining binding": "96%"}
{"SMILES": "N[C@@H]1CCN(c2nccc(-c3cnn4ncccc34)n2)C1", "test": "binding", "setting": "1 µM", "remaining binding": "95%"}
{"SMILES": "NS(=O)(=O)c1cc(NC(=O)C2(c3ccccc3Cl)CC2)ccc1Oc1cccc(Cl)c1", "test": "cell-free assay", "setting": "1 µM", "remaining binding": "80%"}
{"SMILES": "c1cnn2ncc(-c3ccnc(N4CCC45COC5)n3)c2c1", "test": "binding", "setting": "1 µM", "remaining binding": "92%"}
{"SMILES": "CNCc1ccccc1-c1csc([C@@H](C)Nc2nc(C)nc3cc(OC)c(OC)cc23)c1", "test": "cell-free assay", "setting": "1 µM", "remaining binding": "100%"}
{"SMILES": "C[C@H]1CCN(c2nccc(-c3cnn4ncccc34)n2)C1", "test": "binding", "setting": "1 µM", "remaining binding": "93%"}
{"SMILES": "COc1cnc(Nc2cccc(S(N)(=O)=O)c2)nc1N1CCN(c2ccccc2)C(=O)C1", "test": "binding", "setting": "1 µM", "remaining binding": "100%"}
{"SMILES": "CN(C)c1nccc(-c2cnc3ncccn23)n1", "test": "binding", "setting": "1 µM", "remaining binding": "100%"}
{"SMILES": "O=C(Nc1cnc(Oc2ccc(F)cc2)nc1)N1CCc2ncccc2[C@@H]1c1ccc(F)cc1", "test": "cell-free assay", "setting": "1 µM", "remaining binding": "88%"}
